Experimental data published in the array DNA melting data of Ke et al. (doi:10.1101/2024.01.08.574731).

Tests used:
[1] = melting temperature; fluorescence melt of hairpins on a sequencing array, two-state fit, raised by 9.35 °C to match UV melts; settings: sodium 0.088 M
Summary of the method: (§1)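 With Cy3 and quencher oligos annealed, library hairpins on a sequenced MiSeq flow cell were imaged for Cy3 fluorescence in 50 mM Na-HEPES pH 8.0, 25 mM NaCl, in 2.5 °C steps up to 60 °C. Melting temperature and folding enthalpy were derived from bootstrapped two-state fits of signals normalised to pre-quench Cy3 and to control constructs. Four replicates were combined by inverse variance, with fitted temperatures raised by 9.35 °C to match UV melts.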

[2] = folding enthalpy; higher = less favourable; fluorescence melt of hairpins on a sequencing array, two-state fit; settings: sodium 0.088 M
Summary of the method: as §1

Sequence	Tm [1] [°C]	folding enthalpy [2] [kJ/mol]
GTGAACGAAAGTTTACAC ((((((....)))..)))	39.6	-77.9
GCCCTCGAAAGAGACGGC ((((((....)))..)))	44.8	-106
GATCGTTTTTACGATC ((((((....))))))	56.9	-187
GTAGATCGAAAGATTTAC (((.(((....))).)))	39.5	-127
GTTCGGCGAAAGCCAAC (((.(((....))))))	42.9	-51.3
GCGCTTCGAAAGAAACGC (((.(((....))).)))	54.5	-162
GAGCTTGAAAAAGCTC ((((((....))))))	58.1	-174
GATGGGCGAAAGCCGATC (((.(((....))).)))	52.7	-78.5
GCACAGCGAAAGCGGGGC ((.(.((....)).).))	65.9	-145
GCCGCTCCGAAAGGAGGC (((..(((....))))))	55.4	-41
GTCACGTCGAAAGACGAC (((..(((....))))))	32.1	-41.2
GCAGCGCCGAAAGGCTGC (((..(((....))))))	53.9	-61.3
GCCTCGGGAAACTGGGGC (((.(.(....).).)))	47.4	-157
GCGACCGAAAGGTCTCGC ((((((....)))..)))	50.2	-61
GATCTAATCGTAGATC ((((((....))))))	36.1	-57.3
GGCCGGCGAAAGCCGCC (((.(((....))))))	65.3	-50.1
GATCTGCTGGCAGATC ((((((....))))))	62.5	-182
GCGCACGAAAGTGACGC ((((((....))).)))	63.3	-100
GAATACGAAAGTAATTC ((((((....))).)))	34.1	-56.9
GATCGTTACACGATC ((((((...))))))	58.4	-151
GGACCCGAAAGGGGATCC ((((((....)))..)))	51.4	-62.1
GCACCGCGAAAGCGTCGC ((..(((....)))..))	41.2	-53.8
GAGGGCGAAAGCCCCCTC ((((((....)))..)))	42.7	-30.7

Sequence	Tm [1] [°C]	folding enthalpy [2] [kJ/mol]
GATCAAGGAAACTTGACC (.(((((....))))).)	29.8	-78.3
GGCCCGGGAAACCGGACC ((.((((....)))).))	57.5	-123
GGTACAGCGAAAGCTACC (((..(((....))))))	38.1	-68.5
GGATGGGCGAAAGCCTCC (((..(((....))))))	36.9	-47.5
GGCTATGGAAACACAGCC ((((.((....)).))))	43.2	-125
GTCATCGAAAGATTCGAC ((((((....)))..)))	25.8	-51.6
GATCCGGTCGCGGATC ((((((....))))))	60.2	-153
GGATAAGAAATTATCC ((((((....))))))	42.1	-116
GATCAATCCATTGATC ((((((....))))))	49.7	-178
CGTACCGGAAACGGAACG (((.(((....))).)))	50.7	-129
GATCTGTCGCCAGATC ((((((....))))))	50.1	-157
GGTACCGAAAGGTCTACC ((((((....)))..)))	33.9	-62.8
GCGTCCGACGC ((((...))))	53.9	-113
AACCGGAAACGGTT (((((....)))))	50	-82.8
GCGAGGCGAAAGCGTTGC ((.(.((....)).).))	55.5	-77.7
GGCTCAACGAAAGTTGCC (((..(((....))))))	38.2	-57.5
GGCCACGGAAACGTGGTC (.(((((....))))).)	64.9	-108
GTTTGTCCGAAAGGAAAC (((..(((....))))))	35.9	-79.2
GGGCTCGGAAACGGGCTC (.((.((....)).)).)	49.6	-84.5
GTATTACGAAAGTACTAC (((.(((....))).)))	32.7	-83.1
GCGCGTCCGAAAGGACGC (((..(((....))))))	67.3	-23.4
GTAGATCCGAAAGGATAC (((..(((....))))))	30.4	-46.2
GCTAAGCGAAAGCCGAGC (((..((....))..)))	42.2	-80

Sequence	Tm [1] [°C]	folding enthalpy [2] [kJ/mol]
GGCAGCGAAAGCTCAGCC ((((((....)))..)))	51	-76.9
GTCGCGGGAAACTGCGAC (((((.(....).)))))	65.3	-173
GCGTGAGGAAACTCACAC (.(((((....))))).)	42.3	-57.8
GGCTGAACGAAAGTTGCC (((..(((....))))))	46.9	-103
GTGTGCGAAAGCATCAC ((((((....))).)))	54	-91.5
GCAGACGAAAGTCCTTGC ((((((....)))..)))	32.5	-51.5
GATCAGGACGCTGATC ((((((....))))))	54.2	-175
GCATGCGAAAGCATTGC ((((((....))).)))	57.9	-89.2
GACAGCGAAAGCTCAGTC ((((((....)))..)))	38.7	-48.3
GCATACGAAAGTATTGC ((((((....))).)))	45.7	-105
GATCAATATCTTGATC ((((((....))))))	42.6	-128
GATCCGTAGGCGGATC ((((((....))))))	59.2	-173
GGGACACGAAAGTGCCC (((.(((....))))))	60.9	-101
GATCCATATTGGATC ((((((...))))))	51.7	-156
GCGAAAAGTCGC ((((....))))	41.7	-50.6
GATCCCGAAAGGGGGATC ((((((....)))..)))	51	-83.9
GTTATACGAAAGTAGAAC (((.(((....))).)))	45.1	-125
GCGCACGAAAGTGGCCGC ((((((....)))..)))	54.1	-81.3
GTACAAGAAATTGTAC ((((((....))))))	45	-136
GATCCTTCTAGGATC ((((((...))))))	57.1	-128
GATCCGGCCTCGGATC ((((((....))))))	58.7	-176
GACGATGGAAACGTCGTC (((((.(....).)))))	54.5	-147
GCGGCTGACCGC ((((....))))	58.1	-102

Sequence	Tm [1] [°C]	folding enthalpy [2] [kJ/mol]
GTCTGGCCGAAAGGCGAC (((..(((....))))))	43.9	-65.6
GATCCGGGAAACTGGGTC ((.((.(....).)).))	40	-126
GCTACTCGAAAGAGCAGC (((.(((....))).)))	49.6	-158
GGACGCGAAAGCGAATCC ((((((....)))..)))	36.5	-56.4
GCACTTGGAAACGAGTGC (((((.(....).)))))	54.1	-230
GCACCCTCGAAAGAGTGC (((..(((....))))))	41.6	-96.6
GATCATCAGTATGATC ((((((....))))))	45.8	-123
GAACAGCGAAAGCTATTC (((.(((....))).)))	34.7	-65.4
GATCAAGGTTTTGATC ((((((....))))))	45.1	-124
GGACTACGAAAGTACTCC (((.(((....))).)))	34.9	-55.7
GAGAAGCGAAAGCTACTC (((.(((....))).)))	49.9	-121
GATCCCGAAAGGGAAATC ((((((....)))..)))	35.1	-50.4
GTGTTGGGAAACTGACAC ((((..(....)..))))	39.3	-116
GCGTGGATACGC ((((....))))	66.6	-118
GTTATCCCGAAAGGGAAC (((..(((....))))))	26.8	-41.9
GTTGTACCGAAAGGTAAC (((..(((....))))))	47.4	-99.2
GCTGGACGAAAGTCAAGC (((.(((....))).)))	58.7	-160
GCTGTTCGAAAGAAAAGC (((.(((....))).)))	46.5	-120
GATCACGAAAGTGTTATC ((((((....)))..)))	28.4	-40
GGGAAGCGAAAGCTCCC (((.(((....))))))	59.7	-162
CGCGCGGAAACGCTGGCG ((((((....)))..)))	53.7	-124
GGACTGGGAAACTGGTCC ((((..(....)..))))	45.5	-104
GGGGTAGGAAACTGCCCC ((((.((....)).))))	57.2	-198
